Experiment [1] can be described thus: Inhibition of CREB kinase-inducible domain/CREB binding protein KID-interacting domain interaction after 20 to 24 hrs by luciferase reporter gene assay. In general terms: A reporter such as luciferase makes a cellular process visible.
The nature of experiment [2]: Inhibition of CREB expressed in HEK293T cells assessed as inhibition of forskolin-stimulated CRE transcription incubated for 30 mins prior to forskolin-stimulation measured after 4.5 hrs by luciferase reporter gene assay. Format: cell-based. The settings on record: HEK-293T. In short, it runs like this:
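HEK293T cells transfected with pCRE-RLuc (Lipofectamine 2000), replated after 3 h at 1-2 × 10^4 cells/well and attached overnight. Compounds at various concentrations added 30 min before forskolin (10 μM final), then 4.5 h at 37 °C. Lysate Renilla luciferase read with benzyl-coelenterazine (pH 7.4, 10 μg/mL), normalized to Bradford-dye protein (RLU/μg). IC50 from non-linear regression.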

The structures appear in SMILES notation.

Usually IC50 stands for the midpoint of a concentration-inhibition curve.

As to `Clc1ccc(Nc2noc3cc4ccccc4cc23)cc1`, the IC50 in experiment [1] was above 50 µM; in experiment [2], 24.4 µM.
The like results for `O=c1oc2cc3ccccc3cc2c(=O)n1-c1ccc(Cl)cc1` were, in that order, above 50 µM and 30.8 µM.
For the molecule `Cn1nc(Nc2ccc(Cl)cc2)c2cc3ccccc3cc21`, the IC50 was 5.19 µM in experiment [1] and above 50 µM in experiment [2].
Regarding `Clc1ccc(Nc2n[nH]c3cc4ccccc4cc23)cc1`, the IC50 in experiment [1] is 8.74 µM; in experiment [2], 4.75 µM.
For the molecule `O=c1[nH]c2cc3ccccc3cc2c(=O)n1-c1ccc(Cl)cc1`, the IC50 in experiment [1] and in experiment [2] was above 50 µM throughout.
For `O=C(Nc1ccc(Cl)cc1)c1cc2ccccc2cc1O`, the IC50 in experiment [1] stood at 2.9 µM; in experiment [2], 2.29 µM.
In the case of `Clc1ccc(Nc2ncnc3cc4ccccc4cc23)cc1`, the values for the IC50 in experiment [1] and in experiment [2] were 9.46 µM and 19 µM, respectively.
